Data on six molecules can be found in ChEMBL document CHEMBL1126988, “Quinolone antibacterials containing the new 7-[3-(1-aminoethyl)-1- pyrrolidinyl] side chain: the effects of the 1-aminoethyl moiety and its stereochemical configurations on potency and in vivo efficacy” (J Med Chem, 1993).

In brackets after ≈: the same amount, converted by molar mass.

One experiment relates to Klebsiella pneumoniae. Kind of experiment: Minimum inhibitory concentration was evaluated in vitro against Klebsiella pneumoniae MGH2. It is filed as functional. In short, it runs like this:
(§1)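 Standard microtitration broth assay against a panel of 10 Gram-positive and Gram-negative organisms. MIC read in µg/mL and averaged over multiple experiments.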

In another experiment the test system is Pseudomonas aeruginosa. In words: Minimum inhibitory concentration was evaluated in vitro against Pseudomonas aeruginosa UI-18. In kind it is functional. In short, it runs like this: as §1
The test system of experiment [1] is Streptococcus pyogenes. In words: Compounds were evaluated in vivo for antibacterial activity for mouse protection against Streptococcus pyogenes C 203 after oral administration. It is filed as functional. The note with it: for ED50: Streptococcus pyogenes, C 203, po, read-out: PD50.
The test system of experiment [2] is Staphylococcus aureus. Kind of experiment: Minimum inhibitory concentration was evaluated in vitro against Staphylococcus aureus H 228. In kind it is functional. In short, it runs like this: as §1
The subject of another experiment is Streptococcus pneumoniae. In words: Minimum inhibitory concentration was evaluated in vitro against Streptococcus pneumoniae SV-1. In kind it is functional. In short, it runs like this:
as §1

Another experiment relates to Providencia rettgeri. Kind of experiment: Minimum inhibitory concentration was evaluated in vitro against Providencia rettgeri M1771. In kind it is functional. In short, it runs like this: as §1
The subject of experiment [3] is Escherichia coli. Kind of experiment: Antibacterial activity in vitro against Escherichia coli Vogel. It is filed as functional. In short, it runs like this:
as §1

Experiment [4] deals with Staphylococcus aureus. In words: Minimum inhibitory concentration was evaluated in vitro against Staphylococcus aureus UC 76. In kind it is functional. In short, it runs like this:
as §1

The next experiment relates to Enterococcus faecalis. Kind of experiment: Minimum inhibitory concentration was evaluated in vitro against Enterococcus faecalis MGH-2. In kind it is functional. In short, it runs like this:
as §1

Another experiment concerns Enterobacter cloacae. In words: Minimum inhibitory concentration in vitro against Enterobacter cloacae MA 2646. It is filed as functional.
The target in the next experiment is DNA gyrase (Escherichia coli, UniProt P0AES4+P0AES6). In words: Inhibition against DNA gyrase. In kind it is protein-complex assay.
The subject of experiment [5] is Streptococcus pyogenes. Kind of experiment: Antibacterial activity measured as mouse protection against Streptococcus pyogenes C 203 after subcutaneous administration. The note with it: for ED50: Streptococcus pyogenes, C 203, sc, read-out: PD50. It is filed as functional.
In experiment [6] the test system is Streptococcus pyogenes. Kind of experiment: Minimum inhibitory concentration was evaluated in vitro against Streptococcus pyogenes C 203. In kind it is functional. In short, it runs like this:
as §1

The species named for a further experiment is Mus musculus. In words: Compounds were evaluated for phototoxicity no-effect dose in mouse. It is filed as functional. In short, it runs like this:
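Depilated female CD-1 mice, five per dose plus controls. Animals are dosed orally and then exposed daily to UV-A (320–400 nm) for 3 h, for up to 4 days or until a definite positive response. Redness or erythema relative to controls, read 24 h after irradiation, counts as positive. Reported as the highest dose with no effect (mg/kg).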

Experiment [7] has as its system Escherichia coli. Kind of experiment: Antibacterial activity against Escherichia coli Vogel after oral administration in mouse. In kind it is functional. The conditions noted are these: Escherichia coli, po; read-out: PD50.
Experiment [8] is described as follows: Clonogenic cytotoxicity against hamster V-79 cells. In kind it is functional, Cricetulus griseus, V79. In short, it runs like this:
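Chinese hamster V-79 cells grown overnight, then drug-treated for 3 h at 37 °C. Medium is replaced with fresh medium and cells are incubated 5 days to allow colony formation. IC50 (µg/mL) is the concentration inhibiting colony formation by 50% relative to control.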

Experiment [9] has as its system Escherichia coli. Kind of experiment: Antibacterial activity against Escherichia coli Vogel after subcutaneous administration in mouse. It is filed as functional. The conditions noted are these: Escherichia coli, sc; read-out: PD50.
[10] abbreviates: Klebsiella pneumoniae, read-out: MIC.
Setting [11] is: Pseudomonas aeruginosa, read-out: MIC.
[12] abbreviates: Staphylococcus aureus, read-out: MIC.
Setting [13] is: Streptococcus pneumoniae, read-out: MIC.
Where [14] appears, read: Providencia rettgeri, read-out: MIC.
Where [15] appears, read: Escherichia coli, read-out: MIC.
Setting [16] is: Enterococcus faecalis, read-out: MIC.
The mark [17] stands for this setting: Enterobacter cloacae, read-out: MIC.
Setting [18] is: Streptococcus pyogenes, read-out: MIC.

On to `C[C@@H](N)[C@H]1CCN(c2cc3c(cc2F)c(=O)c(C(=O)O)cn3C2CC2)C1`, for which the MIC is 0.4 µg/mL (≈ 1.11 µM) in the experiment with Klebsiella pneumoniae; 1.6 µg/mL (≈ 4.45 µM) in the experiment with Pseudomonas aeruginosa; 0.4 µg/mL (≈ 1.11 µM) in the experiment on Staphylococcus aureus [2]; 0.1 µg/mL (≈ 0.278 µM) in the experiment with Streptococcus pneumoniae; 0.8 µg/mL (≈ 2.23 µM) in the experiment with Providencia rettgeri; 0.2 µg/mL (≈ 0.556 µM) with Escherichia coli [3]. Besides, the MIC against Staphylococcus aureus [4] worked out at 0.05 µg/mL (≈ 0.139 µM); with Enterococcus faecalis, 0.2 µg/mL (≈ 0.556 µM); against Enterobacter cloacae it was 0.2 µg/mL (≈ 0.556 µM); in the experiment with Streptococcus pyogenes [6], 0.1 µg/mL (≈ 0.278 µM). Further, the results for the PD50 with Streptococcus pyogenes [1] and with Streptococcus pyogenes [5] were greater than 100 mg/kg and 3 mg/kg, respectively. For the same molecule, the midpoint of inhibition against DNA gyrase, the IC50, lay at 20.9 µM.
Consider `C[C@@H](N)[C@@H]1CCN(c2cc3c(cc2F)c(=O)c(C(=O)O)cn3C2CC2)C1`, for which the MIC is 0.4 µg/mL (≈ 1.11 µM) in the experiment on Klebsiella pneumoniae (setting [10]); 1.6 µg/mL (≈ 4.45 µM) in the experiment on Pseudomonas aeruginosa (setting [11]); 0.2 µg/mL (≈ 0.556 µM) in the experiment on Staphylococcus aureus [2] (setting [12]); 0.025 µg/mL (≈ 0.0696 µM) in the experiment on Streptococcus pneumoniae (setting [13]); 0.8 µg/mL (≈ 2.23 µM) in the experiment with Providencia rettgeri (setting [14]); 0.1 µg/mL (≈ 0.278 µM) in the experiment on Escherichia coli [3] (setting [15]). For the same molecule, the minimum inhibitory concentration (MIC) in the experiment on Staphylococcus aureus [4] (setting [12]) stood at 0.05 µg/mL (≈ 0.139 µM); in the experiment on Enterococcus faecalis (setting [16]), 0.1 µg/mL (≈ 0.278 µM); in the experiment with Enterobacter cloacae (setting [17]), 0.2 µg/mL (≈ 0.556 µM); in the experiment on Streptococcus pyogenes [6] (setting [18]) it was 0.025 µg/mL (≈ 0.0696 µM). For the same molecule, the figures for the ED50 in the experiment with Streptococcus pyogenes [1] and with Streptococcus pyogenes [5] were greater than 100 mg/kg and 2 mg/kg, respectively. The molecule further gave an IC50 at DNA gyrase of 2.09 µM.
With `C[C@H](N)[C@H]1CCN(c2cc3c(cc2F)c(=O)c(C(=O)O)cn3C2CC2)C1`, the MIC in the experiment on Klebsiella pneumoniae (setting [10]) turned out to be 0.4 µg/mL (≈ 1.11 µM); in the experiment with Pseudomonas aeruginosa (setting [11]), 1.6 µg/mL (≈ 4.45 µM); with Staphylococcus aureus [2] (setting [12]), 0.8 µg/mL (≈ 2.23 µM); in the experiment with Streptococcus pneumoniae (setting [13]) it was 0.2 µg/mL (≈ 0.556 µM); in the experiment on Providencia rettgeri (setting [14]), 0.8 µg/mL (≈ 2.23 µM); with Escherichia coli [3] (setting [15]), 0.2 µg/mL (≈ 0.556 µM). For the same molecule, the MIC in the experiment on Staphylococcus aureus [4] (setting [12]) came out at 0.1 µg/mL (≈ 0.278 µM); in the experiment with Enterococcus faecalis (setting [16]), 0.4 µg/mL (≈ 1.11 µM); in the experiment with Enterobacter cloacae (setting [17]) it was 0.2 µg/mL (≈ 0.556 µM); in the experiment on Streptococcus pyogenes [6] (setting [18]), 0.1 µg/mL (≈ 0.278 µM). Also, the ED50 in the experiment on Streptococcus pyogenes [1] is greater than 100 mg/kg; in the experiment with Streptococcus pyogenes [5] it was 12 mg/kg. The same molecule showed an IC50 against DNA gyrase of 20.9 µM.
For the molecule `CCn1cc(C(=O)O)c(=O)c2cc(F)c(N3CC[C@H]([C@@H](C)N)C3)c(F)c21` (mixture of isomers), the MIC worked out at 0.1 µg/mL in the experiment on Klebsiella pneumoniae (setting [10]); 0.8 µg/mL with Pseudomonas aeruginosa (setting [11]); 0.025 µg/mL with Staphylococcus aureus [2] (setting [12]); 0.003 µg/mL in the experiment with Streptococcus pneumoniae (setting [13]); 0.2 µg/mL with Providencia rettgeri (setting [14]); 0.05 µg/mL in the experiment with Escherichia coli [3] (setting [15]). The MIC came out at 0.006 µg/mL in the experiment with Staphylococcus aureus [4] (setting [12]), 0.013 µg/mL with Enterococcus faecalis (setting [16]), 0.05 µg/mL with Enterobacter cloacae (setting [17]) and 0.003 µg/mL in the experiment with Streptococcus pyogenes [6] (setting [18]). Moreover, the ED50 was found to be 1 mg/kg with Streptococcus pyogenes [1], 3 mg/kg in the experiment on Escherichia coli [7], 0.4 mg/kg in the experiment on Streptococcus pyogenes [5] and 1 mg/kg in the experiment with Escherichia coli [9]. The Dose in the experiment listed under Mus musculus is less than 10 mg/kg. For the same molecule, the Cytotoxicity in experiment [8] worked out at 9.8 µg/mL.
`CN[C@H](C)[C@H]1CCN(c2c(F)c(N)c3c(=O)c(C(=O)O)cn(C4CC4)c3c2F)C1` (mixture of isomers): the MIC with Klebsiella pneumoniae was 0.05 µg/mL; with Pseudomonas aeruginosa, 0.8 µg/mL; in the experiment on Staphylococcus aureus [2] it was 0.003 µg/mL; with Streptococcus pneumoniae it was 0.003 µg/mL; against Providencia rettgeri, 0.1 µg/mL; in the experiment with Escherichia coli [3] it was 0.025 µg/mL. Besides, the MIC turned out to be 0.003 µg/mL in the experiment on Staphylococcus aureus [4], 0.013 µg/mL in the experiment on Enterococcus faecalis, 0.025 µg/mL in the experiment on Enterobacter cloacae and 0.003 µg/mL with Streptococcus pyogenes [6]. Besides, the PD50 was 0.6 mg/kg in the experiment on Streptococcus pyogenes [1] and 0.3 mg/kg in the experiment with Streptococcus pyogenes [5]. In the experiment listed under Mus musculus, this molecule registered a Dose of less than 30 mg/kg. In addition, the figures for the ED50 in the experiment with Escherichia coli [7] and with Escherichia coli [9] were 3 mg/kg and 0.4 mg/kg, respectively. In [8], this molecule returned a Cytotoxicity of 17 µg/mL.
With `CN[C@H](C)[C@H]1CCN(c2c(F)cc3c(=O)c(C(=O)O)cn(C4CC4)c3c2C(F)(F)F)C1` (mixture of isomers), the MIC came out at 0.8 µg/mL with Klebsiella pneumoniae (setting [10]); 3.1 µg/mL with Pseudomonas aeruginosa (setting [11]); 0.025 µg/mL with Staphylococcus aureus [2] (setting [12]); 0.013 µg/mL with Streptococcus pneumoniae (setting [13]); 0.8 µg/mL in the experiment on Providencia rettgeri (setting [14]); 0.4 µg/mL in the experiment on Escherichia coli [3] (setting [15]). Further, the MIC worked out at 0.013 µg/mL in the experiment on Staphylococcus aureus [4] (setting [12]), 0.1 µg/mL with Enterococcus faecalis (setting [16]), 0.4 µg/mL in the experiment on Enterobacter cloacae (setting [17]) and 0.013 µg/mL in the experiment with Streptococcus pyogenes [6] (setting [18]). For the same molecule, the ED50 in the experiment on Streptococcus pyogenes [1] worked out at 0.8 mg/kg; in the experiment on Escherichia coli [7], 4 mg/kg; in the experiment on Streptococcus pyogenes [5] it was 0.3 mg/kg; in the experiment with Escherichia coli [9], 2 mg/kg. In the experiment listed under Mus musculus, this molecule returned a Dose greater than 100 mg/kg. Further, the Cytotoxicity in experiment [8] came to 130 µg/mL.
